Test results published in ChEMBL document CHEMBL3745665, “Discovery of benzamides as potent human β3 adrenergic receptor agonists” (Bioorg Med Chem Lett, 2016).

Tests used:
[1] = target: T1, Beta-3 adrenergic receptor (Homo sapiens, UniProt P13945); test: Agonist activity at human beta-3 adrenergic receptor expressed in CHO cells assessed as increase in cAMP level after 30 mins by LANCE TR-FRET assay; format: functional, cell-based
Target sequence in this assay (P13945 whole entry): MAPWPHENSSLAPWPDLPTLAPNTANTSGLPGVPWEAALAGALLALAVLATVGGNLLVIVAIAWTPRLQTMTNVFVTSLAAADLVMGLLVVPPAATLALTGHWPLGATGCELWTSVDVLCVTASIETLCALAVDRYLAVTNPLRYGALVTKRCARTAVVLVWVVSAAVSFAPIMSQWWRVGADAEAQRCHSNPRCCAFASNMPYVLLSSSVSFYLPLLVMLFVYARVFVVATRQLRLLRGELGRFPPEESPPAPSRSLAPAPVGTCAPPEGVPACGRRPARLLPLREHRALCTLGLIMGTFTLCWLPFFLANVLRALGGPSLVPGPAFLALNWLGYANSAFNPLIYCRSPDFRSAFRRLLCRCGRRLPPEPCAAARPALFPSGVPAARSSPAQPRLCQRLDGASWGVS

[2] = target: T1, Beta-3 adrenergic receptor; test: Agonist activity at human beta-3 adrenergic receptor expressed in CHO cells assessed as increase in cAMP level after 30 mins by LANCE TR-FRET assay relative to R-(-)-isoproterenol; format: functional, cell-based
In short: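 Efficacy: the fitted maximal value of each test compound's concentration–response curve, expressed as a percent of the maximal response to R-(−)-isoproterenol.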
Target sequence in this assay (P13945 whole entry, looked up): as the sequence (P13945 whole entry) above

[3] = target: Beta-1 adrenergic receptor (Homo sapiens, UniProt P08588); test: Displacement of [125I]CYP from human beta-1 adrenergic receptor expressed in CHO cell membrane after 1 hr by scintillation counting method; format: cell membranes
[4] = target: Beta-2 adrenergic receptor (Homo sapiens, UniProt P07550); test: Displacement of [125I]CYP from human beta-2 adrenergic receptor expressed in CHO cell membrane after 1 hr by scintillation counting method; format: cell membranes
[5] = Plasma clearance in rat at 1 mg/kg, iv or 2 mg/kg, po; format: ADME, organism-based
[6] = Plasma clearance in dog at 0.5 mg/kg, iv or 2 mg/kg, po; format: ADME, organism-based, Canis lupus familiaris
[7] = Volume of distribution in rat at 1 mg/kg, iv or 2 mg/kg, po; format: ADME, organism-based; conditions: in vivo
[8] = Volume of distribution in dog at 0.5 mg/kg, iv or 2 mg/kg, po; format: ADME, organism-based, Canis lupus familiaris; conditions: in vivo
[9] = Half life in rat at 1 mg/kg, iv or 2 mg/kg, po; format: ADME, organism-based; conditions: in vivo
[10] = Half life in dog at 0.5 mg/kg, iv or 2 mg/kg, po; format: ADME, organism-based, Canis lupus familiaris; conditions: in vivo
[11] = tested on: Rattus norvegicus; test: Dose normalized AUC in rat at 2 mg/kg, po; format: ADME, organism-based; conditions: in vivo
[12] = tested on: Canis familiaris; test: Dose normalized AUC in dog at 2 mg/kg, po; format: ADME, organism-based, Canis lupus familiaris; conditions: in vivo
[13] = Oral bioavailability in rat at 2 mg/kg; format: ADME, organism-based; conditions: in vivo
[14] = Oral bioavailability in dog at 2 mg/kg; format: ADME, organism-based, Canis lupus familiaris; conditions: in vivo
[15] = Stability in human liver microsomes assessed as residual compound after 45 mins; format: ADME; conditions: read-out: Stability
[16] = Stability in dog liver microsomes assessed as residual compound after 45 mins; format: ADME, Canis lupus familiaris; conditions: read-out: Stability
[17] = Stability in rat liver microsomes assessed as residual compound after 45 mins; format: ADME; conditions: read-out: Stability
[18] = target: Voltage-gated inwardly rectifying potassium channel KCNH2 (Homo sapiens, UniProt Q12809); test: Inhibition of human ERG by IKr binding assay
[19] = tested on: Rhesus monkey; test: Dose normalized AUC in po dosed rhesus monkey; format: ADME, organism-based, Macaca mulatta; conditions: in vivo
[20] = Plasma clearance in rhesus monkey; format: ADME, organism-based, Macaca mulatta
[21] = Volume of distribution in rhesus monkey; format: ADME, organism-based, Macaca mulatta; conditions: in vivo
[22] = Half life in rhesus monkey; format: ADME, organism-based, Macaca mulatta; conditions: in vivo
[23] = Oral bioavailability rhesus monkey; format: ADME, organism-based, Macaca mulatta; conditions: in vivo
[24] = Stability in rhesus monkey liver microsomes assessed as residual compound after 45 mins; format: ADME, Macaca mulatta; conditions: read-out: Stability
[25] = Stability in human hepatocytes assessed as residual compound after 60 mins; format: ADME, cell-based, Hepatocyte; conditions: read-out: Stability
[26] = Stability in dog hepatocytes assessed as residual compound after 60 mins; format: ADME, cell-based, Canis lupus familiaris, Hepatocyte; conditions: read-out: Stability
[27] = Stability in rat hepatocytes assessed as residual compound after 60 mins; format: ADME, cell-based, Hepatocyte; conditions: read-out: Stability

Sequence of Beta-1 adrenergic receptor (P08588 whole entry): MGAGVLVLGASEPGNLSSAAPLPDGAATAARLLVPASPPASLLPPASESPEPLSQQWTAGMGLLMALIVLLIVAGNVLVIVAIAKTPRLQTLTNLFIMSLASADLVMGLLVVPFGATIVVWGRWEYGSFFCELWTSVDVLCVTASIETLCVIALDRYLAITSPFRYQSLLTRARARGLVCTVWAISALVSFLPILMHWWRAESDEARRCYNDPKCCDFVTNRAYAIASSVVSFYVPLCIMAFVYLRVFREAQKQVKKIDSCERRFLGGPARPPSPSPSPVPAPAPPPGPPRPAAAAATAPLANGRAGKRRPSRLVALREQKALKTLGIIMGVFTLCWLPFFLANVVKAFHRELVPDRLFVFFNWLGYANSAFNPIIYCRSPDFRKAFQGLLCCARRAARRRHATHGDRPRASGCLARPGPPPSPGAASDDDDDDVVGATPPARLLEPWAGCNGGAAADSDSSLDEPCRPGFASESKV
Sequence of Voltage-gated inwardly rectifying potassium channel KCNH2 (Q12809 whole entry): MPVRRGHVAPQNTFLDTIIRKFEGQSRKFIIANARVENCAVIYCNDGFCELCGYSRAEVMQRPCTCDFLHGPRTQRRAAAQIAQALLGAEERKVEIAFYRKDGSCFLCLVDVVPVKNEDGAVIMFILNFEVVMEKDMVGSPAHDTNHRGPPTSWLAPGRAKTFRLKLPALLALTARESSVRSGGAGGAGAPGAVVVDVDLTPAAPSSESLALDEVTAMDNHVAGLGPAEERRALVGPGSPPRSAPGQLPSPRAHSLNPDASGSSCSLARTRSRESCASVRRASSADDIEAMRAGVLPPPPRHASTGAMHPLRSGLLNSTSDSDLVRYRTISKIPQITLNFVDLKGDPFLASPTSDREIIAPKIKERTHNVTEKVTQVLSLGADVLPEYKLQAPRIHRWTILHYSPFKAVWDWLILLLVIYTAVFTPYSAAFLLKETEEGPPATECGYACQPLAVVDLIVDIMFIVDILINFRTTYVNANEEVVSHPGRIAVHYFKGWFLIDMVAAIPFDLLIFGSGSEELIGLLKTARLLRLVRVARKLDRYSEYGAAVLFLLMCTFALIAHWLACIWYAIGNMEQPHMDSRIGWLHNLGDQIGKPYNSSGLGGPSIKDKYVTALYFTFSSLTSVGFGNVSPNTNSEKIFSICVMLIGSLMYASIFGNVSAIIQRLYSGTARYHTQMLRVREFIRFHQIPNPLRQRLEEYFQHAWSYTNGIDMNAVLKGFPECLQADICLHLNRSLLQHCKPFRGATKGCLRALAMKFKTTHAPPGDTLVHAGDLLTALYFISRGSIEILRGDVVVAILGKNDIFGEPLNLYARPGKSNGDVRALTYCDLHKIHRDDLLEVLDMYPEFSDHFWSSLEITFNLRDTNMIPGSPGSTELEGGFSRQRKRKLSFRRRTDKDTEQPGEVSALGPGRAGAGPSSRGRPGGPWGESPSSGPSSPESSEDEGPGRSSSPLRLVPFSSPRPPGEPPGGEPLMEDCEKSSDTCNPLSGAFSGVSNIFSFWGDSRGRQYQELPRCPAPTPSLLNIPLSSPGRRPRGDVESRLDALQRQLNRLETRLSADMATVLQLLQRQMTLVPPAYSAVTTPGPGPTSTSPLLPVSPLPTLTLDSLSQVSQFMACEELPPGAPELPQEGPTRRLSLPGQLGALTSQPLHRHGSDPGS
Sequence of Beta-2 adrenergic receptor (P07550 whole entry): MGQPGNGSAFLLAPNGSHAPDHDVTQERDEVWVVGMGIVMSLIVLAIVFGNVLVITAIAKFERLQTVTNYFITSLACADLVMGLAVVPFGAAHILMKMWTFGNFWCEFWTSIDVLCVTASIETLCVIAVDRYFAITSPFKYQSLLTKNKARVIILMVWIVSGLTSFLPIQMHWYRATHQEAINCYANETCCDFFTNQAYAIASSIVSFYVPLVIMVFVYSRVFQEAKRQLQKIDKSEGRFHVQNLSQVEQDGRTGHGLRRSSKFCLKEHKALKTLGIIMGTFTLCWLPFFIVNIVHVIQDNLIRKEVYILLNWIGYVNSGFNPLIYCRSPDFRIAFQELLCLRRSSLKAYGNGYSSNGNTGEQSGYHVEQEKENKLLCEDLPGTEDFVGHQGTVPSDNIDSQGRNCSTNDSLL

Row | SMILES | EC50 [1] [µM] | %max [2] [%] | IC50 [3] [µM] | IC50 [4] [µM] | clearance [5] [mL/min/kg] | Vd [7] [L/kg] | half-life [9] [h] | AUC/dose [11] [µM·h/mg/kg] | bioavailability [13] [%] | IC50 [18] [µM] | other results
1 | CCOC(=O)[C@@H]1[C@@H]2CN(C(=O)c3ccc(C[C@@H]4CC[C@H]([C@H](O)c5ccccc5)N4)cc3)C[C@@H]21 | 0.075 | 97 | > 20 | > 20 | – | – | – | – | – | – | –
2 | CCOC(=O)C1CCN(C(=O)c2ccc(C[C@@H]3CC[C@H]([C@H](O)c4ccccc4)N3)cc2)CC1 | 0.063 | 95 | > 20 | 10.9 | – | – | – | – | – | – | –
3 | O=C(c1ccc(C[C@@H]2CC[C@H]([C@H](O)c3ccccc3)N2)cc1)N1CCC2(CCOC2=O)CC1 | 0.0033 | 89 | > 20 | 5.6 | 56 | 7.2 | 2.5 | 0.21 | 31 | 46 | clearance [6]: 31 mL/min/kg; Vd [8]: 7.4 L/kg; half-life [10]: 3.2 h; AUC/dose [12]: 0.23 µM·h; bioavailability [14]: 17%; remaining at 0.75 h [15]: 53%; remaining at 0.75 h [16]: 78%; remaining at 0.75 h [17]: 56%
4 | Nc1nc(CNC(=O)c2ccc(C[C@@H]3CC[C@H]([C@H](O)c4ccccc4)N3)cc2)cs1 | 0.024 | 84 | > 20 | 5.2 | – | – | – | – | – | > 30 | –
5 | CCS(=O)(=O)C1CCN(C(=O)c2ccc(C[C@@H]3CC[C@H]([C@H](O)c4ccccc4)N3)cc2)CC1 | 0.0097 | 100 | > 20 | > 20 | – | – | – | – | – | > 60 | –
6 | CC1(C)CC2(CCN(C(=O)c3ccc(C[C@@H]4CC[C@H]([C@H](O)c5ccccc5)N4)cc3)CC2)C(=O)O1 | 0.0019 | 85 | > 20 | 11 | 86 | 9.5 | 2 | 0.16 | 38 | 31 | –
7 | Nc1nc(CC(=O)Nc2ccc(C[C@@H]3CC[C@H]([C@H](O)c4ccccc4)N3)cc2)cs1 | – | 99 | – | – | – | – | – | – | – | – | –
8 | O=C(c1ccc(C[C@@H]2CC[C@H]([C@H](O)c3ccccc3)N2)cc1)N1C[C@@H]2[C@H](C1)[C@H]2c1nnco1 | 0.0017 | 101 | > 20 | > 20 | 62 | 9 | 1.4 | 0.26 | 43 | 55 | remaining at 0.75 h [15]: 84%; remaining at 0.75 h [16]: 73%; remaining at 0.75 h [17]: 98%; remaining at 0.75 h [24]: 80%; remaining at 1 h [25]: ≥ 85%; remaining at 1 h [26]: ≥ 85%; remaining at 1 h [27]: ≥ 85%

Further lines, with some results ahead:

Row | EC50 [1] [µM] | %max [2] [%] | IC50 [3] [µM] | IC50 [4] [µM] | clearance [5] [mL/min/kg] | Vd [7] [L/kg] | half-life [9] [h] | AUC/dose [11] [µM·h/mg/kg] | bioavailability [13] [%] | SMILES | IC50 [18] [µM] | other results
9 | 0.0037 | 84 | – | – | – | – | – | – | – | O=C(Nc1ccc(C[C@@H]2CC[C@H]([C@H](O)c3cccnc3)N2)cc1)C1CCc2ccnn21 (some centres undefined) | – | –
10 | 0.00049 | 90 | > 20 | 13.4 | – | – | – | – | – | CCOC(=O)[C@H]1[C@@H]2CN(C(=O)c3ccc(C[C@@H]4CC[C@H]([C@H](O)c5ccccc5)N4)cc3)C[C@@H]21 | – | –
11 | 0.0054 | 97 | > 20 | > 20 | 29 | 6.5 | 3.2 | 0.73 | 56 | Cn1nnc([C@H]2[C@@H]3CN(C(=O)c4ccc(C[C@@H]5CC[C@H]([C@H](O)c6ccccc6)N5)cc4)C[C@@H]32)n1 | 17 | clearance [6]: 19 mL/min/kg; Vd [8]: 5.5 L/kg; half-life [10]: 3.7 h; AUC/dose [12]: 0.99 µM·h; bioavailability [14]: 51%
12 | 0.0031 | 97 | > 20 | > 20 | 56 | 9.3 | 3 | 0.21 | 33 | CCc1nnc([C@H]2[C@@H]3CN(C(=O)c4ccc(C[C@@H]5CC[C@H]([C@H](O)c6ccccc6)N5)cc4)C[C@@H]32)o1 | – | AUC/dose [19]: 0.06 µM·h; clearance [6]: 36 mL/min/kg; Vd [8]: 9.2 L/kg; half-life [10]: 3.7 h; clearance [20]: 30 mL/min/kg; Vd [21]: 5.2 L/kg; half-life [22]: 2.4 h; AUC/dose [12]: 0.46 µM·h; bioavailability [14]: 44%; bioavailability [23]: 5%
